Experimental data from ChEMBL document CHEMBL3351368, “Biphenyl-4-carboxylic acid [2-(1H-indol-3-yl)-ethyl]-methylamide (CA224), a nonplanar analogue of fascaplysin, inhibits Cdk4 and tubulin polymerization: evaluation of in vitro and in vivo anticancer activity” (J Med Chem, 2014).
Active and inactive are the calls of the source.

Columns and labels:
[1] = target: Cyclin-dependent kinase 1/cyclin B1 (Homo sapiens, UniProt P06493); assay: Binding affinity to human CDK1/cyclinB1; assay type: protein-complex assay
Chain of Cyclin-dependent kinase 1/cyclin B1 (P06493 whole entry): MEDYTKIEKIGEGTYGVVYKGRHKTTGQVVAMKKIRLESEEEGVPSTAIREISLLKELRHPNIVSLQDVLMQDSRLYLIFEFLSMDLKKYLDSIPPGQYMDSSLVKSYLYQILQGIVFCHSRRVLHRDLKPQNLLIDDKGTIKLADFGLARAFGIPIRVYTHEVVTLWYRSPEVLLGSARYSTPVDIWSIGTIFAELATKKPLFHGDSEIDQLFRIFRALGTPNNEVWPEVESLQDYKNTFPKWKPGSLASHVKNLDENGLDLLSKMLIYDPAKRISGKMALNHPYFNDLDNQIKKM
Chain of Cyclin-dependent kinase 1/cyclin B1 (P14635 whole entry, further chain): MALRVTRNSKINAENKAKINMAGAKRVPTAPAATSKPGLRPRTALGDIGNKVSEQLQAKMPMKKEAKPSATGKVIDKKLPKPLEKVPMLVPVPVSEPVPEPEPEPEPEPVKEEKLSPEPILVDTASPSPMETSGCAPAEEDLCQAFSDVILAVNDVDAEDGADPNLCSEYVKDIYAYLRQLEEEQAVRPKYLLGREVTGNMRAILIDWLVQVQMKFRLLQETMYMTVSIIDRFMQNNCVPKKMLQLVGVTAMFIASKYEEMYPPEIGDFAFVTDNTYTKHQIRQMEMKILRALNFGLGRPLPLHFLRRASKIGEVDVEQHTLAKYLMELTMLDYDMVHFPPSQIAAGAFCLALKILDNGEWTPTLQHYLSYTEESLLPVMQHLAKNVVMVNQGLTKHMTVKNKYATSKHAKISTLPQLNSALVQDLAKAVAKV

CDK9/cyclin T1 = CDK9/cyclin T1 (Homo sapiens, UniProt P50750); assay: Binding affinity to human CDK9/cyclinT1; assay type: protein-complex assay
Chain of CDK9/cyclin T1 (O60563 whole entry): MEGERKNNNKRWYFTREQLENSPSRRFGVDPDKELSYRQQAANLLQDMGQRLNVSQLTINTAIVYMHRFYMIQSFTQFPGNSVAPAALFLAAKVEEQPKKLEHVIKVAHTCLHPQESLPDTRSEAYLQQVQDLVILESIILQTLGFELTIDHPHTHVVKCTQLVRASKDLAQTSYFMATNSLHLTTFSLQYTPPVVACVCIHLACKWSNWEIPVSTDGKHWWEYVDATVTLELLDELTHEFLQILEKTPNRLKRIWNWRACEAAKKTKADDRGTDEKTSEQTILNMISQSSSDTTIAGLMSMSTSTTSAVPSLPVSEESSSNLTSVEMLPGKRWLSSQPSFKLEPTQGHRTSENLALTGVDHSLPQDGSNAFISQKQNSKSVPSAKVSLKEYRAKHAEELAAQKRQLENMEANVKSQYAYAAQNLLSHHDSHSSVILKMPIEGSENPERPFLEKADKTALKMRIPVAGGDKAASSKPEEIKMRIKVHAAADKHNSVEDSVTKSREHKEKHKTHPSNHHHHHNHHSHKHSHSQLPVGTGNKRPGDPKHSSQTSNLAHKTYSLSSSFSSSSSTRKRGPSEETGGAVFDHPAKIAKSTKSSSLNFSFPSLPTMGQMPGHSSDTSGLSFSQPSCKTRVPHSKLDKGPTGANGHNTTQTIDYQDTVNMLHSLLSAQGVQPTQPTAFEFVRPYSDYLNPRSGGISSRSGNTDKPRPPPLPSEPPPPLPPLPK
Chain of CDK9/cyclin T1 (P50750 whole entry): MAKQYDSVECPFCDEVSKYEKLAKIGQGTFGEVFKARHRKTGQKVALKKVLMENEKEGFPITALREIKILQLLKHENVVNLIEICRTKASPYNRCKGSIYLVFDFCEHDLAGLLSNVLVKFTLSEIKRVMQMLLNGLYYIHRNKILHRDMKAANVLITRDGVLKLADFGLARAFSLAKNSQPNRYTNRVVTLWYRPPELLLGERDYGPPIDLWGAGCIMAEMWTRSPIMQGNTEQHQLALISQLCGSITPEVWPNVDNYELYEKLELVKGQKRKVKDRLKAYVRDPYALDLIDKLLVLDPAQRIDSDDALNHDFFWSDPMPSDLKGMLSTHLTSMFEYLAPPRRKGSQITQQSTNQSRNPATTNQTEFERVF

[2] = Growth inhibition of p53His273 mut, pRb+ human MiaPaCa cells after 48 hrs by MTT assay; assay type: functional; settings: MIA PaCa-2, 48 h
Summary of the method: (§1)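 MTT cell proliferation assay. IC50 (µM) was defined as the concentration giving 50% inhibition of cell growth.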

[3] = Growth inhibition of p53+, pRb+ human NCI-H460 cells after 48 hrs by MTT assay; assay type: functional, cell-based; settings: NCI-H460, 48 h; summary of the method: as §1
NCI-H1299 = assay: Growth inhibition of p53 null, pRb+ human NCI-H1299 cells after 48 hrs by MTT assay; assay type: functional, cell-based; settings: NCI-H1299, 48 h; summary of the method: as §1
NCI-H358 = assay: Growth inhibition of p53 null, pRb null human NCI-H358 cells after 48 hrs by MTT assay; assay type: functional, cell-based; settings: NCI-H358, 48 h; summary of the method: as §1
[4] = Growth inhibition of mouse BNL-CL2 cells after 48 hrs by MTT assay; assay type: functional, cell-based; settings: BNL CL.2, 48 h; summary of the method: as §1
[5] = Growth inhibition of mouse BNL-SVA.8 cells after 48 hrs by MTT assay; assay type: functional; summary of the method: as §1
[6] = Displacement of ethidium bromide from closed circular plasmid DNA (unknown origin) by fluorescence quenching assay
[7] = target: Cyclin-dependent kinase 4/cyclin D1 (Homo sapiens, UniProt P11802); assay: Binding affinity to human CDK4/cyclinD1 using GST-pRB152 as substrate by chemiluminescence assay; assay type: protein-complex assay
Chain of Cyclin-dependent kinase 4/cyclin D1 (P11802 whole entry): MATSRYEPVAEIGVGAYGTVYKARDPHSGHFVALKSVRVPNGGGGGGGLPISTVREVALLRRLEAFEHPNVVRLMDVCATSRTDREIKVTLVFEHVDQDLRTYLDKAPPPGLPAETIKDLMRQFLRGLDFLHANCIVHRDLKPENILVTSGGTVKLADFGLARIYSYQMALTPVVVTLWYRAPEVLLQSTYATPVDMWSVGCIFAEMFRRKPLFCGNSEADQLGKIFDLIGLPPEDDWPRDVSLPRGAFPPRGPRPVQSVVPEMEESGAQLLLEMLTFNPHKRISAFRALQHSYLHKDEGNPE
Chain of Cyclin-dependent kinase 4/cyclin D1 (P24385 whole entry, further chain): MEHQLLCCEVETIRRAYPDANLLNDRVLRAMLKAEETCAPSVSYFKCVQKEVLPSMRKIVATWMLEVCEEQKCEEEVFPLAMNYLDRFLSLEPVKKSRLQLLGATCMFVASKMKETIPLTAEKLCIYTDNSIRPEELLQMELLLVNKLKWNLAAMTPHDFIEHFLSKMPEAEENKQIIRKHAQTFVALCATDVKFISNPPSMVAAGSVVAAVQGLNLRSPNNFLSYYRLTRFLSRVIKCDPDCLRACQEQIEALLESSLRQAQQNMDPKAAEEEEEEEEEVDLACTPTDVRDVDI

CDK2/Cyclin A2 = CDK2/Cyclin A2 (Homo sapiens, UniProt P24941); assay: Binding affinity to human CDK2/cyclinA using GST-pRB152 as substrate by chemiluminescence assay; assay type: protein-complex assay
[8] = target: Cyclin-dependent kinase 2/cyclin E1 (Homo sapiens, UniProt P24941); assay: Binding affinity to human CDK2/cyclinE; assay type: protein-complex assay
[9] = Growth inhibition of p53+, pRb+ human LS 174T cells after 48 hrs by MTT assay; assay type: functional, cell-based; settings: LS174T; summary of the method: as §1
[10] = Growth inhibition of p53 null,pRb+ human PC3 cells after 48 hrs by MTT assay; assay type: functional, cell-based; settings: PC-3, 48 h; summary of the method: as §1
A549 = assay: Growth inhibition of p53+, pRb+ human A549 cells after 48 hrs by MTT assay; assay type: functional, cell-based; settings: A549, 48 h; summary of the method: as §1
[11] = Growth inhibition of p53 null, pRb+ human Calu1 cells after 48 hrs by MTT assay; assay type: functional, cell-based; settings: Calu-1, 48 h; summary of the method: as §1

Structure (SMILES)	IC50 [1] [µM]	IC50 (CDK9/cyclin T1) [µM]	IC50 [2] [µM]	IC50 [3] [µM]	IC50 (NCI-H1299) [µM]	IC50 (NCI-H358) [µM]	IC50 [4] [µM]	IC50 [5] [µM]	inhibition [6]	IC50 [7] [µM]	IC50 (CDK2/Cyclin A2) [µM]	IC50 [8] [µM]	IC50 [9] [µM]	IC50 [10] [µM]	IC50 (A549) [µM]	IC50 [11] [µM]	IC50 [6] [µM]
CN(CCc1c[nH]c2ccccc12)C(=O)c1ccc(C(C)(C)C)cc1	> 500	> 1000	10.2	9.8	11.5	14	18	22	inactive	–	–	–	–	–	–	–	–
O=C1c2ccccc2-[n+]2ccc3c([nH]c4ccccc43)c21 [FASCAPLYSIN CHLORIDE]	> 250	> 250	–	–	–	–	–	–	–	0.41	> 250	> 250	0.88	0.92	0.69	1.3	5
CN(CCc1c[nH]c2ccccc12)C(=O)c1ccc(Cl)cc1	> 500	> 1000	31	24	21	26	29	32	inactive	–	–	–	–	–	–	–	–
